Experimental data as given in ChEMBL document CHEMBL1833957, “P1-substituted symmetry-based human immunodeficiency virus protease inhibitors with potent antiviral activity against drug-resistant viruses” (J Med Chem, 2011).
In brackets after ≈: the same amount, converted by molar mass.

Columns and labels:
[1] = Cmax in rat at 5 mg/kg, po; assay type: ADME, organism-based; parameters: dose 5 mg/kg, route oral; details: in vivo
Procedure, shortened: (§1)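 Rats given a single 5 mg/kg oral dose with no ritonavir. Plasma Cmax is reported in μg/mL and AUC in μg h/mL.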

[2] = AUC in rat at 5 mg/kg, po; assay type: ADME, organism-based; parameters: dose 5 mg/kg, route oral; details: plasma; procedure, shortened: as §1
[3] = tested on: Human immunodeficiency virus 1; experiment: Antiviral activity against wild type HIV1 pNL4-3 infected in human MT4 cells assessed as inhibition of virus-induced cell death after 5 days by MTT assay in presence of 50% human serum; assay type: functional, organism-based; details: Human immunodeficiency virus 1, pNL4-3, MT4, 120 h
[4] = Permeability of the compound; assay type: ADME; details: not told; read-out: permeability
[5] = Metabolic stability in human liver microsomes assessed as disappearance of the compound after 20 mins; assay type: ADME, Microsome; details: read-out: Drug metabolism
[6] = tested on: Human immunodeficiency virus 1; experiment: Antiviral activity against HIV1 A17 harboring protease L10F, V32I, M46I, I47V, Q58E and I84V mutant infected in human MT4 cells assessed as inhibition of virus-induced cell death after 5 days by MTT assay relative to wild type HIV1 pNL4-3; assay type: functional
[7] = tested on: Human immunodeficiency virus 1; experiment: Antiviral activity against wild type HIV1 pNL4-3 infected in human MT4 cells assessed as inhibition of virus-induced cell death after 5 days by MTT assay; assay type: functional, organism-based; details: Human immunodeficiency virus 1, pNL4-3, MT4, 120 h
Procedure, shortened: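 EC50 measured against wild-type virus in MT-4 cells, with no human serum added.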

[8] = Oral bioavailability in rat at 5 mg/kg; assay type: ADME, organism-based; details: in vivo
[9] = tested on: Human immunodeficiency virus 1; experiment: Antiviral activity against HIV1 harboring protease L10I, I13V, G16A, Q18H, L33F, N37D, M46I, I54V, G57R, Q61H,I62V, L63P, A71L, I72T, L76V, V77I, V82A, N88G, L90M, I93L mutant infected in human MT4 cells assessed as inhibition of virus-induced cell death after 5 days by MTT assay relative to wild type HIV1 pNL4-3; assay type: functional
[10] = tested on: Human immunodeficiency virus 1; experiment: Antiviral activity against HIV1 isolate 1 harboring protease L10I, E35D, N37D, M46I, I54V, G57R, L63P, A71V, T74P, I84V, L90M, I93L mutant infected in human MT4 cells assessed as inhibition of virus-induced cell death after 5 days by MTT assay relative to wild type HIV1 pNL4-3; assay type: functional
[11] = tested on: Human immunodeficiency virus 1; experiment: Antiviral activity against HIV1 B26 harboring protease L33F, K45I, M46I, I50V, A71V and V82F mutant infected in human MT4 cells assessed as inhibition of virus-induced cell death after 5 days by MTT assay relative to wild type HIV1 pNL4-3; assay type: functional
[12] = Aqueous solubility of the compound; assay type: physicochemical; details: buffer
[13] = Cmax in rat at 5 mg/kg, po co-administered with 5 mg/kg of CYP3A4 inhibitor ritonavir; assay type: ADME, organism-based; parameters: dose 5 mg/kg, route oral; details: in vivo
Procedure, shortened: (§2)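 Rats given 5 mg/kg orally together with 5 mg/kg ritonavir. Plasma Cmax is reported in μg/mL and AUC in μg h/mL.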

Liver microsomes [14] = experiment: Metabolic stability in human liver microsomes assessed as disappearance of the compound after 20 mins in the presence of 0.4 uM CYP3A4 inhibitor ritonavir
[15] = AUC in rat at 5 mg/kg, po co-administered with 5 mg/kg of CYP3A4 inhibitor ritonavir; assay type: ADME, organism-based; details: plasma; procedure, shortened: as §2
[16] = Oral bioavailability in rat at 5 mg/kg co-administered with 5 mg/kg of CYP3A4 inhibitor ritonavir relative to iv dose without ritonavir co-administration; assay type: ADME, organism-based; details: in vivo
Procedure, shortened: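 Rats given 5 mg/kg orally with 5 mg/kg ritonavir. Bioavailability (%) is calculated against an IV dose given without ritonavir.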

Liver microsomes [17] = experiment: Metabolic stability in human liver microsomes assessed as disappearance of the compound after 20 mins in the presence of 0.4 uM CYP3A4 inhibitor ritonavir; assay type: ADME, Microsome
Rattus norvegicus = experiment: Ratio of AUC in rat at 5 mg/kg, po co-administered with 5 mg/kg CYP3A4 inhibitor ritonavir to AUC in rat at 5 mg/kg, po in the absence of CYP3A4 inhibitor ritonavir; assay type: ADME, organism-based; details: in vivo

| Compound | Cmax [1] [ng/mL] | AUC [2] [ng·h/mL] | EC50 [3] [nM] | Papp [4] [×10⁻⁶ cm/s] | metabolised at 20 min [5] [%] | fold change (FC) [6] | EC50 [7] [nM] | bioavailability [8] [%] | fold change (FC) [9] | fold change (FC) [10] | fold change (FC) [11] | solubility [12] [µM] | Cmax [13] [ng/mL] | Stability (Liver microsomes [14]) | AUC [15] [ng·h/mL] | bioavailability [16] [%] | Stability (Liver microsomes [17]) | Ratio AUC (Rattus norvegicus) |
| --- | --- | --- | --- | --- | --- | --- | --- | --- | --- | --- | --- | --- | --- | --- | --- | --- | --- | --- |
| COC(=O)N[C@H](C(=O)N[C@@H](Cc1ccccc1)C[C@H](O)[C@H](Cc1ccc(-c2cncc(F)c2)cc1)NC(=O)[C@@H](NC(=O)OC)C(C)(C)C)C(C)(C)C | 110 | 160 | 24 | 7.3 | 40 | 3 | 4 | 13 | 2 | 38 | 3 | 10.4 (≈ 7.51 µg/mL) |  |  |  |  |  |  |
| COC(=O)N[C@H](C(=O)N[C@@H](Cc1ccccc1)C[C@H](O)[C@H](Cc1ccc(-c2cccnc2)cc1)NC(=O)[C@@H](NC(=O)OC)C(C)(C)C)C(C)(C)C | 180 | 160 | 35 |  | 40 | 2 | 11 | 5 | 17 | 29 | 3 |  | 430 | Stable | 740 | 25 | Stable |  |
| COC(=O)N[C@H](C(=O)N[C@@H](Cc1ccccc1)C[C@H](O)[C@H](Cc1ccc(-c2ccccn2)cc1)NC(=O)[C@@H](NC(=O)OC)C(C)(C)C)C(C)(C)C | 280 | 190 | 19 |  | 40 | 20 | 6 | 7 |  |  | 29 |  | 1550 | Stable | 4880 | > 100 | Stable | 25 |
